≈ marks a conversion by molar mass, not a printed value.
Assays:
[1] = Oral bioavailability in Sprague-Dawley rat at 2 mg/kg; assay type: ADME, organism-based; details: in vivo
Summary of the method: (§1)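 Male Sprague-Dawley rats given 2.0 mpk orally in 10 mL/kg of 30% hydroxypropyl-β-cyclodextrin adjusted to pH 2.2 with methanesulfonic acid.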

[2] = AUC (infinity) in Sprague-Dawley rat at 2 mg/kg, po; assay type: ADME, organism-based; design: dose 2 mg/kg, route oral, time infinity; details: plasma; summary of the method: as §1
[3] = Solubility of the compound in simulated intestinal fluid; assay type: physicochemical
[4] = Solubility of the compound in phosphate buffered saline at pH 7.4; assay type: physicochemical
[5] = Solubility of the compound in 0.01 N HCl; assay type: physicochemical
[6] = Cmax in Sprague-Dawley rat at 2 mg/kg, po; assay type: ADME, organism-based; design: dose 2 mg/kg, route oral; details: in vivo; summary of the method: as §1
[7] = Volume of distribution at steady state in Sprague-Dawley rat at 0.5 mg/kg, iv; assay type: ADME, organism-based; design: dose 0.5 mg/kg, route intravenous; details: in vivo, read-out: Vdss
Plasma = experiment: Drug metabolism in rat plasma assessed as formation of mono-oxidized product at 10 uM after 3 hrs; assay type: ADME, cell-free

Structure (SMILES)	bioavailability [1] [%]	AUC(0-inf) [2] [µM·h]	solubility [3] [µg/mL]	solubility [4] [µg/mL]	solubility [5] [µg/mL]	Cmax [6] [nM]	Vd [7] [L/kg]	Drug metabolism (Plasma)
Nc1cncc(Nc2ccc(Oc3ccc(OC(F)(F)F)cc3)cc2)n1	13	0.76	109 (≈ 301 µM)	1 (≈ 2.76 µM)	7 (≈ 19.3 µM)	220	2.1	–
Nc1ncnc(Nc2ccc(Oc3ccc(Cl)cc3)cc2)n1	–	–	7 (≈ 22.3 µM)	1 (≈ 3.19 µM)	6 (≈ 19.1 µM)	–	–	Active

Source: ChEMBL document CHEMBL2010700, “The discovery of aminopyrazines as novel, potent Na(v)1.7 antagonists: hit-to-lead identification and SAR” (Bioorg Med Chem Lett, 2012)
